{"data": "Measured values gathered from unrelated publications", "target": "Serine/threonine-protein kinase BRSK2 (BRSK2, Homo sapiens, UniProt Q8IWQ3)", "One construct used (Q8IWQ3 1-736)": "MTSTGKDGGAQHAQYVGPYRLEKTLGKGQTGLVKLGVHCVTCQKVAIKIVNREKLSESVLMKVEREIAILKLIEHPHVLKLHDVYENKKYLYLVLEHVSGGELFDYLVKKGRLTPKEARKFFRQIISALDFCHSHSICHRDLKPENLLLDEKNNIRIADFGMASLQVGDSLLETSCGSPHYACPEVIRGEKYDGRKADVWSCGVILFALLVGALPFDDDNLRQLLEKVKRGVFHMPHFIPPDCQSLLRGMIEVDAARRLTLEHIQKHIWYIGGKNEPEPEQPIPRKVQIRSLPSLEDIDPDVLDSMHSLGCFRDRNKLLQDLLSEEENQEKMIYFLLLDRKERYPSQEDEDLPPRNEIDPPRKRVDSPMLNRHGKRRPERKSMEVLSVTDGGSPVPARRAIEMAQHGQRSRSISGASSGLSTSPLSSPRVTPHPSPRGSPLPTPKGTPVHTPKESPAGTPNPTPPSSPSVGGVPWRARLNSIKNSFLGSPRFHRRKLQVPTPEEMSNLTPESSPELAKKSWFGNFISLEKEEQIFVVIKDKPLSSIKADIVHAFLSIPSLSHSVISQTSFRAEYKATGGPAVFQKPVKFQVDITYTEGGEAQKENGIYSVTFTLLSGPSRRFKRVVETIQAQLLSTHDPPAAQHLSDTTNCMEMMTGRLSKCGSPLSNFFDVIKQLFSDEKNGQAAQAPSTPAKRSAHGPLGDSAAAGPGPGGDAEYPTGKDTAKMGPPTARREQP", "note": "Compare with care: the assays were run in different laboratories."}
{"SMILES": "COc1cnc(Nc2cccc(S(N)(=O)=O)c2)nc1N1CCN(c2ccccc2)C(=O)C1", "effect on": "binding", "technique": "competition with immobilised ligand", "concentration": "1 µM", "remaining binding [%]": 100}
{"SMILES": "COc1ncc2cc3ccccc3nc2c1C#N", "effect on": "cell-free assay", "technique": "competition with immobilised ligand", "concentration": "5 µM", "remaining binding [%]": 74}
{"SMILES": "O=C(Nc1c[nH]nc1C(=O)NC1CCNCC1)c1cc(F)cc(F)c1", "effect on": "binding", "technique": "competition with immobilised ligand", "concentration": "1 µM", "remaining binding [%]": 100}
{"SMILES": "N[C@H]1CCN(c2nccc(-c3cnn4ncccc34)n2)C1", "effect on": "binding", "concentration": "1 µM", "remaining binding [%]": 100}
{"SMILES": "C[C@@H](c1ccc(-n2cnc3c(N)ncnc32)cc1)N1CCc2nn(C)c(Cc3ccccc3)c2C1=O", "effect on": "binding", "technique": "competition with immobilised ligand", "concentration": "0.1 µM", "remaining binding [%]": 90}
{"SMILES": "COc1ccnn2ncc(-c3ccnc(N(C)C)n3)c12", "effect on": "binding", "concentration": "1 µM", "remaining binding [%]": 76}
{"SMILES": "O=C(NCCCN1CCOCC1)c1ccc(Nc2ncc(Cl)c(-c3ccc(Cl)s3)n2)cc1", "effect on": "binding", "technique": "competition with immobilised ligand", "concentration": "1 µM", "remaining binding [%]": 45}
{"SMILES": "CC1CCCN1c1nccc(-c2cnn3ncccc23)n1 (stereo not drawn)", "effect on": "binding", "concentration": "1 µM", "remaining binding [%]": 100}
{"SMILES": "CNC(=O)[C@@H]1CC[C@@H](n2c(-c3ccc4cnccc4c3)nc3ccc(C(=O)NCc4cccc(C(N)=O)c4)cc32)C1", "effect on": "binding", "technique": "competition with immobilised ligand", "concentration": "1 µM", "remaining binding [%]": 93}
{"SMILES": "CCCCN(CCCC)C(=O)CN1C[C@H](c2cc(OC)c3c(c2)OCO3)[C@@H](C(=O)O)[C@@H]1CC(C)(C)CCC", "effect on": "cell-free assay", "technique": "competition with immobilised ligand", "concentration": "1 µM", "remaining binding [%]": 95.6}
{"SMILES": "Cc1cnc(Nc2ccc(C(=O)N3CCC(N4CCCC4)CC3)cc2)nc1-c1cc2ccccc2s1", "effect on": "binding", "technique": "competition with immobilised ligand", "concentration": "1 µM", "remaining binding [%]": 42}
{"SMILES": "O=C(O)[C@@H]1[C@@H](Cn2nnc3ccccc3c2=O)CC[C@H]1C(=O)c1ccc(OCCC2CCOCC2)cc1", "effect on": "cell-free assay", "technique": "competition with immobilised ligand", "concentration": "1 µM", "remaining binding [%]": 100}
{"SMILES": "O=C(c1ccc(Nc2ncc(Cl)c(-c3ccc(Cl)s3)n2)cc1)N1CCC(N2CCCC2)CC1", "effect on": "binding", "technique": "competition with immobilised ligand", "concentration": "1 µM", "remaining binding [%]": 58}
{"SMILES": "O=C(Nc1cccnn1)N1CC(C/C=C/c2cncc(Oc3ccc(C(F)(F)F)cn3)n2)C1", "effect on": "cell-free assay", "technique": "competition with immobilised ligand", "concentration": "1 µM", "remaining binding [%]": 100}
{"SMILES": "CCN1CCN(Cc2ccc(C(=O)Nc3ccc(C)c(Oc4ccc5c(c4)CC(=O)N5)c3)cc2C(F)(F)F)CC1", "effect on": "binding", "technique": "competition with immobilised ligand", "concentration": "1 µM", "remaining binding [%]": 100}
{"SMILES": "CN(C)c1ncnc(-c2ccc3nc(Nc4cc(CN5CCN(C(=O)CC(F)(F)F)CC5)ccn4)[nH]c3c2)c1Cl", "effect on": "cell-free assay", "technique": "competition with immobilised ligand", "concentration": "1 µM", "remaining binding [%]": 100}
{"SMILES": "F[C@@H]1CCN(c2nccc(-c3cnn4ncccc34)n2)C1", "effect on": "binding", "concentration": "1 µM", "remaining binding [%]": 100}
{"SMILES": "COc1cc(-c2cn(C3CCc4ccccc4N(CC(F)(F)F)C3=O)nn2)ccc1-n1ccc(C)n1 (stereo not drawn)", "effect on": "cell-free assay", "technique": "competition with immobilised ligand", "concentration": "1 µM", "remaining binding [%]": 97}
{"SMILES": "c1cnn2ncc(-c3ccnc(N4CCC45COC5)n3)c2c1", "effect on": "binding", "concentration": "1 µM", "remaining binding [%]": 84}
{"SMILES": "Nc1cnc(N2CCc3cc(S(=O)(=O)Nc4c(F)cc(Cl)cc4F)cc(N4CCCC4=O)c32)nc1", "effect on": "cell-free assay", "technique": "competition with immobilised ligand", "concentration": "1 µM", "remaining binding [%]": 80}
{"SMILES": "C[C@H]1CCN(c2nccc(-c3cnn4ncccc34)n2)C1", "effect on": "binding", "concentration": "1 µM", "remaining binding [%]": 96}
